Laboratory results from ChEMBL document CHEMBL4014276, “Diphenylurea derivatives for combating methicillin- and vancomycin-resistant Staphylococcus aureus” (Eur J Med Chem, 2017).
In brackets after ≈: the same amount, converted by molar mass. Activity calls are given as the source filed them. The rule behind the calls is not given here.

Tests used:
Staphylococcus aureus [1] = assay: Bactericidal activity against methicillin-resistant Staphylococcus aureus USA400 assessed as time required to reduce log10CFU of bacterial load at 4 times MIC by time kill assay; assay type: functional
Staphylococcus aureus [2] = assay: Bactericidal activity against vancomycin-resistant Staphylococcus aureus VRSA10 after 18 hrs by broth microdilution method; assay type: functional; settings: VRSA10, 18 h
Summary of the method: (§1)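 From MIC wells without visible growth, 5 uL spotted onto Tryptic soy agar, incubated 37 °C for at least 18 h; MBC taken as lowest concentration giving 99.9% growth inhibition.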

Staphylococcus aureus [3] = assay: Antibacterial activity against methicillin-resistant Staphylococcus aureus USA100 NRS382 clinical isolate after 20 hrs by broth microdilution method; assay type: functional; settings: USA100 NRS382, 20 h
Summary of the method: (§2)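 CLSI broth microdilution in cation-adjusted Mueller Hinton broth; compounds serially diluted, triplicate samples; 37 °C, 20 h. MIC read visually as lowest concentration with no visible growth; mean of triplicate determinations reported.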

Staphylococcus aureus [4] = assay: Bactericidal activity against methicillin-resistant Staphylococcus aureus USA200 NRS383 clinical isolate after 18 hrs by broth microdilution method; assay type: functional; settings: USA200 NRS383, 18 h; summary of the method: as §1
Staphylococcus aureus [5] = assay: Bactericidal activity against methicillin-resistant Staphylococcus aureus USA300 NRS384 clinical isolate after 18 hrs by broth microdilution method; assay type: functional; settings: USA300 NRS384, 18 h; summary of the method: as §1
HaCaT [6] = assay: Cytotoxicity against human HaCaT cells up to 32 ug/ml after 2 hrs by MTS assay; assay type: cell-based
Summary of the method: (§3)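 Keratinocytes grown in DMEM with 10% FBS at 37 °C, 5% CO2; exposed in triplicate to 8, 16, 32 and 64 µg/mL for 2 h. DMSO-matched controls. MTS added for 4 h, absorbance at 490 nm. Viability expressed as % of DMSO-treated cells (mean of triplicate ± SD); one-way ANOVA with Dunnett's test, P < 0.05.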

Staphylococcus aureus [7] = assay: Bactericidal activity against methicillin-resistant Staphylococcus aureus USA400 NRS123 clinical isolate after 18 hrs by broth microdilution method; assay type: functional; settings: USA400 NRS123, 18 h; summary of the method: as §1
Staphylococcus aureus [8] = assay: Antibacterial activity against methicillin-resistant Staphylococcus aureus USA100 NRS382 clinical isolate preincubated followed by bacterial subculturing for 2 weeks; assay type: functional
Staphylococcus aureus [9] = assay: Antibacterial activity against Staphylococcus aureus RN4220 NRS107 clinical isolate after 20 hrs by broth microdilution method; assay type: functional; settings: RN4220 NRS107, 20 h; summary of the method: as §2
Staphylococcus aureus [10] = assay: Antibacterial activity against methicillin-resistant Staphylococcus aureus USA400 NRS123 clinical isolate preincubated followed by bacterial subculturing for 2 weeks; assay type: functional
Staphylococcus aureus [11] = assay: Antibacterial activity against methicillin-resistant Staphylococcus aureus USA300 NRS384 clinical isolate after 20 hrs by broth microdilution method; assay type: functional; settings: USA300 NRS384, 20 h; summary of the method: as §2
Staphylococcus aureus [12] = assay: Antibacterial activity against methicillin-resistant Staphylococcus aureus USA200 NRS383 clinical isolate after 20 hrs by broth microdilution method; assay type: functional; settings: USA200 NRS383, 20 h; summary of the method: as §2
Staphylococcus aureus [13] = assay: Bactericidal activity against vancomycin-resistant Staphylococcus aureus VRSA4 after 18 hrs by broth microdilution method; assay type: functional; settings: VRSA4, 18 h; summary of the method: as §1
Staphylococcus aureus [14] = assay: Bactericidal activity against Staphylococcus aureus RN4220 NRS107 clinical isolate after 18 hrs by broth microdilution method; assay type: functional; settings: RN4220 NRS107, 18 h; summary of the method: as §1
Staphylococcus aureus [15] = assay: Bactericidal activity against methicillin-resistant Staphylococcus aureus USA400 NRS123 clinical isolate assessed as disruption of bacterial membrane by measuring leakage of 280 nM absorbing material at 5 times MIC after 30 mins by spectrophotometric method; assay type: functional
Staphylococcus aureus [16] = assay: Antibacterial activity against vancomycin-resistant Staphylococcus aureus VRSA4 after 20 hrs by broth microdilution method; assay type: functional; settings: VRSA4, 20 h; summary of the method: as §2
Staphylococcus aureus [17] = assay: Bactericidal activity against methicillin-resistant Staphylococcus aureus USA400 NRS123 clinical isolate assessed as disruption of bacterial membrane by measuring leakage of 260 nM absorbing material at 5 times MIC after 30 mins by spectrophotometric method; assay type: functional
Staphylococcus aureus [18] = assay: Antibacterial activity against methicillin-resistant Staphylococcus aureus USA400 NRS123 clinical isolate after 20 hrs by broth microdilution method; assay type: functional; settings: USA400 NRS123, 20 h; summary of the method: as §2
Staphylococcus aureus [19] = assay: Antibacterial activity against methicillin-resistant Staphylococcus aureus USA300 NRS384 clinical isolate preincubated followed by bacterial subculturing for 2 weeks; assay type: functional
Staphylococcus aureus [20] = assay: Bactericidal activity against methicillin-resistant Staphylococcus aureus USA100 NRS382 clinical isolate after 18 hrs by broth microdilution method; assay type: functional; settings: USA100 NRS382, 18 h; summary of the method: as §1
Staphylococcus aureus [21] = assay: Antibacterial activity against methicillin-resistant Staphylococcus aureus USA200 NRS383 clinical isolate preincubated followed by bacterial subculturing for 2 weeks; assay type: functional
J774 = assay: Cytotoxicity against mouse J774 cells at 8 ug/ml after 24 hrs by MTS assay; assay type: cell-based; settings: j774, 24 h
Summary of the method: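 Murine macrophages cultured in DMEM plus 10% FBS, 37 °C, 5% CO2; compounds at 8, 16, 32, 64 µg/mL in triplicate for 24 h against DMSO-matched controls. MTS reagent 4 h, read at OD490. Viability as % of DMSO control (triplicate mean ± SD); one-way ANOVA, Dunnett's post hoc, P < 0.05.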

Staphylococcus aureus [22] = assay: Antibacterial activity against vancomycin-resistant Staphylococcus aureus VRSA10 after 20 hrs by broth microdilution method; assay type: functional; settings: VRSA10, 20 h; summary of the method: as §2
Staphylococcus aureus [23] = assay: Antibacterial activity against methicillin-resistant Staphylococcus aureus USA400 infected in Caenorhabditis elegans AU37 harboring (sek-1(km4);glp-4(bn2)I) mutant assessed as reduction in colony forming units at 10 ug/ml after 20 hrs by microscopic method relative to control; assay type: functional; set-up: scale not given: the % may be the effect or the level left
Summary of the method: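 C. elegans AU37 L4/adult worms infected on MRSA USA400 lawn 6 h, washed in M9; 15-25 worms per well treated with 10 µg/mL in triplicate for 20 h, PBS negative control; worms lysed with silicon carbide, plated on TSA with 5 µg/mL nalidixic acid, 37 °C 18 h; CFU per worm, Student's t-test with Holm-Sidak correction.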

Staphylococcus aureus [24] = assay: Bactericidal activity against methicillin-resistant Staphylococcus aureus USA400 infected in mouse J774 cells assessed as reduction in colony forming units at 16 ug/ml after 24 hrs by time kill assay relative to control; assay type: functional
Summary of the method: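 J774 murine macrophages in DMEM/10% FBS infected with MRSA USA400 at MOI ~100:1 for 1 h, extracellular bacteria killed with gentamicin 50 µg/mL; treated at 16 µg/mL in triplicate; after 4, 8 or 24 h cells washed, lysed with 0.1% Triton X-100, plated for CFU; percent reduction versus untreated, t-test.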

[25] = Intrinsic clearance in human liver microsomes in presence of NADPH by LC-MS/MS method; assay type: ADME, microsome; settings: read-out: CLH
[26] = Apparent permeability across basolateral to apical side in human Caco2 cells at 10 uM after 2 hrs by LC-MS/MS method; assay type: ADME, cell-based; settings: Caco-2
[27] = Intrinsic clearance in human liver microsomes in absence of NADPH by LC-MS/MS method; assay type: ADME, microsome; settings: read-out: CLH
[28] = Apparent permeability across apical to basolateral side in human Caco2 cells at 10 uM after 2 hrs by LC-MS/MS method; assay type: ADME, cell-based; settings: Caco-2
HaCaT [29] = assay: Cytotoxicity against human HaCaT cells up to 64 ug/ml after 2 hrs by MTS assay; assay type: cell-based; summary of the method: as §3

Row | Structure (SMILES) | Time (Staphylococcus aureus [1]) | MBC (Staphylococcus aureus [2]) [µg/mL] | MIC (Staphylococcus aureus [3]) [µg/mL] | MBC (Staphylococcus aureus [4]) [µg/mL] | MBC (Staphylococcus aureus [5]) [µg/mL] | MBC (Staphylococcus aureus [7]) [µg/mL] | Activity (Staphylococcus aureus [8]) | MIC (Staphylococcus aureus [9]) [µg/mL] | Activity (Staphylococcus aureus [10]) | MIC (Staphylococcus aureus [11]) [µg/mL] | MIC (Staphylococcus aureus [12]) [µg/mL] | MBC (Staphylococcus aureus [13]) [µg/mL] | MBC (Staphylococcus aureus [14]) [µg/mL] | Activity (Staphylococcus aureus [15]) | MIC (Staphylococcus aureus [16]) [µg/mL] | Activity (Staphylococcus aureus [17]) | MIC (Staphylococcus aureus [18]) [µg/mL] | Activity (Staphylococcus aureus [19]) | MBC (Staphylococcus aureus [20]) [µg/mL] | MIC (Staphylococcus aureus [22]) [µg/mL] | other results
1 | C/C(=N\NC(=N)N)c1ccc(NC(=O)Nc2ccc(OCCC(C)C)cc2)cc1 | <=4 hr | 4 (≈ 10.1 µM) | 4 (≈ 10.1 µM) | 4 (≈ 10.1 µM) | 4 (≈ 10.1 µM) | 4 (≈ 10.1 µM) | Active | 2 (≈ 5.04 µM) | Active | 2 (≈ 5.04 µM) | 2 (≈ 5.04 µM) | 4 (≈ 10.1 µM) | 4 (≈ 10.1 µM) | inactive | 4 (≈ 10.1 µM) | inactive | 2 (≈ 5.04 µM) | Active | 4 (≈ 10.1 µM) | 2 (≈ 5.04 µM) | Activity (HaCaT [6]): Non-Toxic; Activity (Staphylococcus aureus [21]): Active; Activity (J774): Toxic
2 | CN[C@H](CC(C)C)C(=O)N[C@H]1C(=O)N[C@@H](CC(N)=O)C(=O)N[C@H]2C(=O)N[C@H]3C(=O)N[C@H](C(=O)N[C@H](C(=O)O)c4cc(O)cc(O)c4-c4cc3ccc4O)[C@H](O)c3ccc(c(Cl)c3)Oc3cc2cc(c3O[C@@H]2O[C@H](CO)[C@@H](O)[C@H](O)[C@H]2O[C@H]2C[C@](C)(N)[C@H](O)[C@H](C)O2)Oc2ccc(cc2Cl)[C@H]1O [VANCOMYCIN] | 24 h | > 128 | < 1 | 0.5 (≈ 0.345 µM) | 1 (≈ 0.69 µM) | 0.5 (≈ 0.345 µM) | – | – | – | – | – | > 128 | 1 (≈ 0.69 µM) | inactive | > 128 | inactive | – | – | < 1 | > 128 | Activity (Staphylococcus aureus [23]): 25%; Activity (Staphylococcus aureus [24]): inactive
3 | CC(=O)CC(c1ccccc1)c1c(O)c2ccccc2oc1=O (stereo unspecified) [WARFARIN] | – | – | – | – | – | – | – | – | – | – | – | – | – | – | – | – | – | – | – | – | microsomal CLint [25]: < 9.6 µL/min/mg; Papp B→A at 2 h, 10 µM [26]: 20.3 ×10⁻⁶ cm/s; microsomal CLint [27]: < 9.6 µL/min/mg; Papp A→B at 2 h, 10 µM [28]: 27.7 ×10⁻⁶ cm/s
4 | CCCCCOc1ccc(NC(=O)Nc2ccc(/C(C)=N/NC(=N)N)cc2)cc1 | – | 8 (≈ 20.2 µM) | 4 (≈ 10.1 µM) | 4 (≈ 10.1 µM) | 4 (≈ 10.1 µM) | 16 (≈ 40.4 µM) | Active | 4 (≈ 10.1 µM) | Active | 4 (≈ 10.1 µM) | 4 (≈ 10.1 µM) | 4 (≈ 10.1 µM) | 8 (≈ 20.2 µM) | – | 4 (≈ 10.1 µM) | – | 4 (≈ 10.1 µM) | Active | 4 (≈ 10.1 µM) | 4 (≈ 10.1 µM) | Activity (HaCaT [29]): Non-Toxic; Activity (Staphylococcus aureus [21]): Active
